For one experiment, the system named is SK-OV-3. Put plainly: Cytotoxicity against human SKOV3 cells after 48 hrs by MTT assay. It is filed as functional, cell-based. As to conditions: SK-OV-3, 48 h. In a few lines:
(§1)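 Log-phase tumour cells grown in RPMI-1640 with 10% FBS, penicillin/streptomycin and 1% L-glutamine at 37 °C, 5% CO2. Cells treated with vehicle or a range of concentrations for 48 h. Growth measured by MTT reduction, absorbance at 570 nm. IC50 is the concentration giving 50% proliferation inhibition, from 3 independent experiments.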
A general note: Tetrazolium dyes change colour on reduction, which living cells bring about.

Experiment [1] can be described thus: Cell cycle arrest in human H460 cells assessed as accumulation at sub G1 phase at 1 uM after 24 hrs by propidium iodide staining-based FACS analysis (reference value: 3.07%). It is filed as functional. As to conditions: NCI-H460. In a few lines:
(§2)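 H460 cells treated 24 h with 1.0, 2.5 or 5.0 µM; washed in PBS, fixed overnight in 70% ice-cold ethanol at −20 °C, stained 30 min in the dark with 0.1% Triton X-100, 0.2 mg/mL RNase and 20 µg/mL propidium iodide; DNA content by flow cytometry, phase distribution from histogram modelling.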

In experiment [2] the test system is HL-60. Put plainly: Cell cycle arrest in human HL60 cells assessed as accumulation at sub G1 phase at 0.5 uM after 24 hrs by propidium iodide staining-based FACS analysis (reference value: 0.35%). It counts as functional.
Experiment [3] has as its system HL-60. Put plainly: Cell cycle arrest in human HL60 cells assessed as accumulation at G0/G1 phase at 1 uM after 24 hrs by propidium iodide staining-based FACS analysis (reference value: 39.80%). It is filed as functional. (In general: In flow cytometry, cells or beads pass a laser one at a time.)
For a further experiment, the system named is Detroit 551. Put plainly: Cytotoxicity against human Detroit 551 cells after 48 hrs by MTT assay. It counts as cell-based. As to conditions: Detroit 551, 48 h. In a few lines: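 Detroit 551 normal skin cells and Hep 3B hepatoma cells grown in DMEM with 10% FBS, penicillin/streptomycin and 1% L-glutamine at 37 °C, 5% CO2. Log-phase cells treated with vehicle or a range of concentrations for 48 h. MTT reduction read at 570 nm. IC50 (50% proliferation inhibition) taken from 3 independent experiments.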

In experiment [4] the test system is HL-60. Put plainly: Cell cycle arrest in human HL60 cells assessed as accumulation at sub G1 phase at 0.25 uM after 24 hrs by propidium iodide staining-based FACS analysis (reference value: 0.35%). It counts as functional.
A short description of experiment [5]: Cell cycle arrest in human H460 cells assessed as accumulation at G0/G1 phase at 2.5 uM after 24 hrs by propidium iodide staining-based FACS analysis (reference value: 46.19%). The settings on record: NCI-H460. It counts as functional. In a few lines: as §2
For another experiment, the system named is NCI-H460. Briefly: Induction of apoptosis in human H460 cells assessed as chromatin condensation at 1 to 5 uM after 24 hrs by Hoechst 33258 staining-based microscopy. It counts as functional, cell-based. The gist of the method:
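H460 plated at 5×10⁴ cells/well and incubated 24 h with 1.0, 2.5 or 5.0 µM; stained with 5 µg/mL Hoechst 33258 for 10 min, washed twice in PBS, fixed in 4% paraformaldehyde 10 min at 25 °C; nuclei scored for chromatin condensation, fragmentation and apoptotic bodies by fluorescence microscopy; 0.1% DMSO control.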

For experiment [6], the system named is HL-60. Put plainly: Cell cycle arrest in human HL60 cells assessed as accumulation at G2/M phase at 0.5 uM after 24 hrs by propidium iodide staining-based FACS analysis (reference value: 10.51%). It is filed as functional.
The next experiment has as its system COLO 205. Briefly: Cytotoxicity against human COLO205 cells after 48 hrs by MTT assay. The settings on record: COLO 205, 48 h. It counts as functional, cell-based. In a few lines:
as §1

Experiment [7] relates to HL-60. Briefly: Decrease in CDK1 expression in human HL60 cells after 24 hrs by Western blot analysis. It counts as functional, cell-based. In a few lines:
(§3)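 HL-60 cells treated 24 h at the indicated concentrations, harvested, lysed (30 min on ice, 12,000 g spin), protein by Bradford; samples run on 10% SDS-PAGE, transferred to nitrocellulose, immunodetected by chemiluminescence.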

Experiment [8] relates to HL-60. Briefly: Induction of apoptosis in human HL60 cells assessed as caspase3 cleavage at 0.25 to 1 uM by Western blot analysis. It counts as functional, cell-based. In a few lines:
as §3
On the technique in general: Immunoblotting shows a protein as a band on a membrane.

A short description of experiment [9]: Cell cycle arrest in human H460 cells assessed as accumulation at G0/G1 phase at 5 uM after 24 hrs by propidium iodide staining-based FACS analysis (reference value: 46.19%). It counts as functional. The settings on record: NCI-H460. The gist of the method: as §2
The subject of another experiment is A498. Briefly: Cytotoxicity against human A498 cells after 48 hrs by MTT assay. It counts as functional, cell-based. The settings on record: A498, 48 h. The gist of the method:
as §1

Experiment [10] can be described thus: Cell cycle arrest in human H460 cells assessed as accumulation at G2/M phase at 5 uM after 24 hrs by propidium iodide staining-based FACS analysis (reference value: 10.73%). It counts as functional. The settings on record: NCI-H460. In a few lines: as §2
The test system of the next experiment is MCF7. Briefly: Cytotoxicity against human MCF7 cells after 48 hrs by MTT assay. It is filed as functional, cell-based. As to conditions: MCF7, 48 h. In a few lines: as §1
Experiment [11] concerns HL-60. Put plainly: Cell cycle arrest in human HL60 cells assessed as accumulation at S phase at 1 uM after 24 hrs by propidium iodide staining-based FACS analysis (reference value: 49.69%). It counts as functional.

Calls of active or inactive are those of the source. No cut-off for these calls is given here.

The term IC50 denotes the midpoint of a concentration-inhibition curve. High values mean weaker potency in that assay, low ones greater potency in that assay. For the molecule `COc1ccc(-c2cc(=O)[nH]c3cc4c(cc23)OCO4)c(OC)c1`, the IC50 in the experiment on SK-OV-3 is 0.4 µM; with Detroit 551, more than 25 µM; with COLO 205, 7.4 µM; in the experiment with A498, 48 µM; in the experiment with MCF7, 6 µM. For the same molecule, the Activity in experiment [1] was 10.8%; in the experiment on HL-60 [2] it was 27.86%; in the experiment on HL-60 [3], 12.46%; with HL-60 [4], 13.88%; in [5] it was 9.6%; with HL-60 [6] it was 25.02%. Moreover, the Activity result in the experiment with HL-60 [7] is “Dose-dependent effect”; in [9] it was 9.37%; in experiment [10] it was 68.2%; in the experiment with HL-60 [11], 46.99%. Moreover, the result in the experiment with NCI-H460 and with HL-60 [8] was Active.

The record behind these values is ChEMBL document CHEMBL2417498, “Design and synthesis of 6,7-methylenedioxy-4-substituted phenylquinolin-2(1H)-one derivatives as novel anticancer agents that induce apoptosis with cell cycle arrest at G2/M phase” (Bioorg Med Chem, 2013).
